Data as given in ChEMBL document CHEMBL3244071, “3-Phenyl-5-[2,2,2-trifluoro-1-hydroxy-1-(trifluoromethyl)ethyl]indole-2-carbonitrile, a potent inhibitor of prostaglandin synthetase and of platelet aggregation” (J Med Chem, 1979).

Key:
[1] = Toxicity in po dosed mouse treated for 14 days; format: organism-based; details: in vivo
[2] = Toxicity in po dosed mouse; format: organism-based; details: in vivo
Procedure, shortened: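 Acute oral (single-dose) administration to mice; the endpoint was the LD50 in mg/kg.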

[3] = target: prostaglandin G/H synthase 1 (Bos taurus) (UniProt O62664); assay: Inhibition of prostaglandin synthetase (bovine) using arachidonic acid as substrate preincubated for 10 mins followed by substrate addition
[4] = test system: Platelet; assay: Inhibition of collagen-induced platelet aggregation in human platelet-rich plasma after 5 mins; format: functional
Procedure, shortened: (§1)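 Human PRP from centrifugation (180g, 15 min, room temperature); PPP from spinning PRP at 1000g for 2 min. 1 mL PRP stirred at 1000 rpm at 37 °C in a densitometer. Compounds added in physiological saline at various concentrations and incubated 5 min. Aggregation then triggered with ADP, epinephrine hydrochloride or human mammary-gland collagen. IC50 extrapolated from % inhibition vs log concentration.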

[5] = organism: Rattus norvegicus; assay: Toxicity in rat assessed as systemic antiinflammatory activity; format: organism-based; details: in vivo
[6] = test system: Rattus norvegicus; assay: Inhibition of PGF2-alpha formation in ip dosed rat serum after 1 hr by radioimmunoassay; format: functional
Procedure, shortened: (§2)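 Male rats, about 200 g, five per group, dosed at various levels ip or orally by intubation. Killed 1 h later and serum prepared. Serum extracted with ethyl acetate, extract evaporated under nitrogen, then assayed by radioimmunoassay using rabbit antibodies raised to PGF2α.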

[7] = test system: Rattus norvegicus; assay: Toxicity in po dosed rat assessed as gastric ulcer incidence after 4 hrs; format: organism-based, Stomach; details: in vivo
Procedure, shortened: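 Male rats fasted 18 h with water ad libitum. Dosed orally 4 h before autopsy. Stomachs opened along the lesser curvature, everted, rinsed in saline and examined for focal petechiae.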

[8] = test system: Mus musculus; assay: Inhibition of arachidonic acid-induced diarrhea in po dosed mouse treated for 1 hr prior to arachidonic acid-challenge measured after 30 mins; format: functional
Procedure, shortened: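 Male mice, 18-20 g, given compound orally 1 h before arachidonic acid 4 mg/kg ip. Diarrhea scored 0-4 on paper towels by pellet softness and wet ring.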

[9] = organism: Rattus norvegicus; assay: Toxicity in rat assessed as systemic analgesic activity; format: organism-based; details: in vivo
[10] = test system: Platelet; assay: Inhibition of ADP-induced platelet aggregation in human platelet-rich plasma after 5 mins; format: functional; procedure, shortened: as §1
[11] = test system: Rattus norvegicus; assay: Inhibition of PGF2-alpha formation in po dosed rat serum after 1 hr by radioimmunoassay; format: functional; procedure, shortened: as §2
[12] = target: prostaglandin G/H synthase 1 (Bos taurus) (UniProt O62664); assay: Ratio of indomethacin IC50 to compound IC50 for prostaglandin synthetase (bovine)
[13] = test system: Platelet; assay: Inhibition of epinephrine hydrochloride-induced platelet aggregation in human platelet-rich plasma after 5 mins; format: functional; procedure, shortened: as §1
[14] = Homo sapiens, Platelet, Plasma, 5 min, read-out: IC50

IC50 [4] [µM] | IC50 [10] [µM] | IC50 ([13]; platelet) [µM] | Compound | LD50 at 336 h [1] [mg/kg] | LD50 [2] [mg/kg] | IC50 [3] [µM] | Activity [5] | ED50 [6] [mg/kg] | ED50 [7] [mg/kg] | ED50 [8] [mg/kg] | Activity [9] | ED50 [11] [mg/kg] | Ratio IC50 [12] | IC50 [13, 14] [µM]
– | – | – | NC(=O)c1[nH]c2ccc(C(O)(C(F)(F)F)C(F)(F)F)cc2c1-c1ccccc1 | – | – | 7 | – | – | – | – | – | – | – | –
2.8 | 0.1 | – | COc1ccc2c(c1)c(CC(=O)O)c(C)n2C(=O)c1ccc(Cl)cc1 [INDOMETHACIN] | – | – | – | – | < 1 | 3 | 0.8 | – | < 1 | – | 3.2
31 | 25 | 18 | CC(=O)Oc1ccccc1C(=O)O [ASPIRIN] | – | – | – | – | 10 | 49 | 1.3 | – | 6.7 | – | –

Compound | IC50 [4] [µM] | IC50 [10] [µM] | IC50 ([13]; platelet) [µM] | LD50 at 336 h [1] [mg/kg] | LD50 [2] [mg/kg] | IC50 [3] [µM] | Activity [5] | ED50 [6] [mg/kg] | ED50 [7] [mg/kg] | ED50 [8] [mg/kg] | Activity [9] | ED50 [11] [mg/kg] | Ratio IC50 [12] | IC50 [13, 14] [µM]
N#Cc1[nH]c2ccc(C(O)(C(F)(F)F)C(F)(F)F)cc2c1-c1ccccc1 | 4.2 | 7.3 | – | > 1000 | > 1000 | 0.5 | Non-toxic | 15 | > 250 | 5 | Non-toxic | 28 | 2 | 34
